In general, IC50 refers to the concentration needed to halve the response being measured. The Papp is a coefficient for how fast a substance crosses the barrier. By Papp A→B is commonly meant the apparent permeability from the apical to the basolateral side of a cell layer. A word on the Papp B→A: it is how fast a substance crosses the layer from the basolateral side.

This is an account of results in ChEMBL document CHEMBL4480410, “Targeting the MKK7-JNK (Mitogen-Activated Protein Kinase Kinase 7-c-Jun N-Terminal Kinase) Pathway with Covalent Inhibitors” (J Med Chem, 2019).

Converted amounts (≈) assume the structure as drawn. The source made the active and inactive calls. No cut-off for these calls is given here.

Series [1] deals with Epidermal growth factor receptor (Homo sapiens, UniProt P00533). Briefly: Inhibition of wild type EGFR (unknown origin) by HTRF assay. For orientation: Time-resolved FRET reads energy transfer from a long-lived donor to a nearby acceptor.
Sequence of Epidermal growth factor receptor (Homo sapiens, UniProt P00533) (P00533 whole entry): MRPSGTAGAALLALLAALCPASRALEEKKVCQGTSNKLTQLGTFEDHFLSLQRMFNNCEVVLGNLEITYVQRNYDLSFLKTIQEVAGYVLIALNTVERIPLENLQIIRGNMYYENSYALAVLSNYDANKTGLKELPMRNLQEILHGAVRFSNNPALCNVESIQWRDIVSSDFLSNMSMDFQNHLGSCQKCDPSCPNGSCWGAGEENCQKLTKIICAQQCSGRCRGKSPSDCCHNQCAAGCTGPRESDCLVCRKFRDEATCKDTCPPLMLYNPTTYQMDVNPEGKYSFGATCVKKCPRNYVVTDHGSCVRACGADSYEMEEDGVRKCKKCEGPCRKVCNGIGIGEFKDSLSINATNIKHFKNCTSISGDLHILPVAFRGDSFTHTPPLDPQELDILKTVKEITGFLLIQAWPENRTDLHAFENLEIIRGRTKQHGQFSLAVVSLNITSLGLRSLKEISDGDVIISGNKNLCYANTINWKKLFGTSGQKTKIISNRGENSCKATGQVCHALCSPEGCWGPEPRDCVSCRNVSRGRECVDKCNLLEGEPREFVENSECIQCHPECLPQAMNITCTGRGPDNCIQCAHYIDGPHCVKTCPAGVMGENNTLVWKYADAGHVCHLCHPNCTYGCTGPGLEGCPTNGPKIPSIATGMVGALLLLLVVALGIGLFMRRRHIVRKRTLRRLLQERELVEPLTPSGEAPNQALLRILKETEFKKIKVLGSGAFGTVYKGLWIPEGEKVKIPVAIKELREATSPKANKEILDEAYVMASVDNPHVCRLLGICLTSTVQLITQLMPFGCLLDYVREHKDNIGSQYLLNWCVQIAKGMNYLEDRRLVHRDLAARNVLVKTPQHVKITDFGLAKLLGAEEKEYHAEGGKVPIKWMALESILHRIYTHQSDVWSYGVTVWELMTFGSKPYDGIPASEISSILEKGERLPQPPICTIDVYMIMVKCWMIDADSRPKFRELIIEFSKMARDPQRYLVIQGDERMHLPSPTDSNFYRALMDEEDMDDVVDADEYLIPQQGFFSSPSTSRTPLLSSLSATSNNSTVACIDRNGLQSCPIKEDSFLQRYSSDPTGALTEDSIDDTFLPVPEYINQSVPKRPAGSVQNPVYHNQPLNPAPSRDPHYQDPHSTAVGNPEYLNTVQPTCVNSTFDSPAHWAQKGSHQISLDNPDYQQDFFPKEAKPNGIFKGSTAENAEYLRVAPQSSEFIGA
Series [2] is described as follows: Inhibition of N-terminal His-tagged MKK7 beta1 S273D/T275D double mutant (unknown origin) expressed in insect cells using JNK1 K55M mutant as substrate by ADP-Glo assay. Also noted: species or system Homo sapiens. Put shortly:
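ADP-Glo luminescence run per supplier protocol. Kinase: MKK7 beta1 (aa 1-462, TEV-cleavable N-terminal His6 tag, S273D/T275D) expressed in Sf9 insect cells, used at 20 nM. Substrate: JNK1 K55M at 5 µM. Compound dispensed acoustically; read on plate reader.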
(ADP-Glo first removes unused ATP, then detects ADP through luciferase.)

The target of series [3] is Epidermal growth factor receptor (Homo sapiens, UniProt P00533, L858R/T790M). The series can be described thus: Inhibition of EGFR L858R/T790M double mutant (unknown origin) by HTRF assay.
Sequence of Epidermal growth factor receptor (Homo sapiens, UniProt P00533, L858R/T790M) (P00533 25-1210 T790M/L858R limits assumed): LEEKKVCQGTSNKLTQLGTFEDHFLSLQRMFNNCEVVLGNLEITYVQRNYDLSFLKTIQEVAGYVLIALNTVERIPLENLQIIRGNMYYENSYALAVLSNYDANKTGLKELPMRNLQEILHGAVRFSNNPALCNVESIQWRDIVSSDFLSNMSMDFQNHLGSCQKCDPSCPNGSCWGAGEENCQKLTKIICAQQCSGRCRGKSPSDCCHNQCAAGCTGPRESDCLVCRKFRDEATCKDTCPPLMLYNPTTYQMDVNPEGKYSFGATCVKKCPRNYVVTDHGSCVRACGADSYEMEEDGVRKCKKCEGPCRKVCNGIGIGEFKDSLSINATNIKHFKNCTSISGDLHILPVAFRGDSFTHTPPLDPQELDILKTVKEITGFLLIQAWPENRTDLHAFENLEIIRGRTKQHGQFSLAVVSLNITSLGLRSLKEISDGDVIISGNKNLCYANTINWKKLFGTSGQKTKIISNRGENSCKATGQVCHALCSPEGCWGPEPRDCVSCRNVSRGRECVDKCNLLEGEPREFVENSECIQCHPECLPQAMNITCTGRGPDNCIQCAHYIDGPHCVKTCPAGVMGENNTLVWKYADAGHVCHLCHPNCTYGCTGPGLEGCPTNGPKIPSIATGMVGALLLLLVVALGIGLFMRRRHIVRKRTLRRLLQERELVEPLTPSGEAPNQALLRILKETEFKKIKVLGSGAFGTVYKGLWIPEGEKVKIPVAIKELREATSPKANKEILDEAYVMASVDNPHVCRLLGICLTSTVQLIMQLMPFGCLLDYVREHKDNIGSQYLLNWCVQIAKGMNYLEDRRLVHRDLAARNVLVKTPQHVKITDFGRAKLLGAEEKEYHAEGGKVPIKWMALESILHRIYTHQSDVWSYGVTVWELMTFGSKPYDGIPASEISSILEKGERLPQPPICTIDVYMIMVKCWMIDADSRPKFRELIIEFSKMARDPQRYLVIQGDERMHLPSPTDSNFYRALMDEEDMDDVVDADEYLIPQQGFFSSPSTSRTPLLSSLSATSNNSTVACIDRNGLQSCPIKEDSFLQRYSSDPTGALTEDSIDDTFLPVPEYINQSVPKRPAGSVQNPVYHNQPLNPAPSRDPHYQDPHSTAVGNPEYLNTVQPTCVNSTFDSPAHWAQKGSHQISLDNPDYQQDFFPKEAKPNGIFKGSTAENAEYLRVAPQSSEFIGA
Series [4] is described as follows: Protein binding in mouse plasma at 5 uM after 6 hrs by LC/MS analysis. Format: ADME, cell-free. The conditions noted are these: read-out: PPB (converted). Put shortly:
(§1)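 Equilibrium dialysis of plasma with compound at 5 µM, 6 h at 37 °C; final compound concentrations determined by LC/MS to give percent bound.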

A short description of series [5]: Apparent permeability across basolateral to apical side in human Caco2 cells at 5 uM after 2 hrs by transwell membrane based assay. It counts as ADME, cell-based, Caco-2. The conditions noted are these: caco-2, 2 h, 5 µM. Put shortly:
(§2)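 10 mM DMSO stock diluted to 5 µM final in HBSS pH 7.4; 2 h at 37 °C, 5% CO2 on Caco-2 monolayers grown 21 days on transwell membranes.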
(Passage across Caco-2 layers is used to estimate intestinal permeability.)

Series [6] can be described thus: Protein binding in human plasma at 5 uM after 6 hrs by LC/MS analysis. It counts as ADME, cell-free. The note with it: read-out: PPB (converted). Put shortly:
as §1

Series [7] in a line: Stability in human plasma assessed as compound remaining at 5 uM after 1 hr by LC/MS analysis. The note with it: read-out: Stability. Format: ADME, cell-free. Put shortly:
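Compound at 5 µM incubated 1 h at 37 °C in human or mouse plasma; percentage remaining quantified by LC/MS.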

Series [8] has as its target T1, Dual specificity mitogen-activated protein kinase kinase 7 (Homo sapiens) (UniProt O14733).
T1 sequence (whole entry): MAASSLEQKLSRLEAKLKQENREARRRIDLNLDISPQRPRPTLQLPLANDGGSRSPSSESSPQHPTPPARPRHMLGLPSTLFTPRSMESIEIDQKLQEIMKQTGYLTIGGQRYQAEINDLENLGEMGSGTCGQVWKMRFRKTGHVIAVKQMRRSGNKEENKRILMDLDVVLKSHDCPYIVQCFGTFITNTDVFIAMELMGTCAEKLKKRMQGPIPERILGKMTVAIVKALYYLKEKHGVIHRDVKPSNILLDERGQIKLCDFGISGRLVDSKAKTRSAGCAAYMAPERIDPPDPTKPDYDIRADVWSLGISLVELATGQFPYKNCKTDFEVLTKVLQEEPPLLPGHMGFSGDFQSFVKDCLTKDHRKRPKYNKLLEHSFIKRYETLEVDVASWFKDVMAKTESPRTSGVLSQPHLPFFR
The series can be described thus: Covalent binding affinity to MKK7 (unknown origin) assessed as formation of covalent bond with Cys218 residues by MS/MS analysis. Put shortly:
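Protein at 1 mg/mL incubated with 2-fold molar excess of compound, 30 min on ice, then denatured and run on 15% SDS gel. Band excised, reduced with 50 mM DTT (1 h, 37 °C), alkylated with 55 mM iodoacetamide (1 h, 20 °C), digested with 0.1 mg/mL trypsin 20 h at 30 °C, acidified with TFA. Analysed by ion-trap MS/MS.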

Series [9] is described as follows: Apparent permeability across apical to basolateral side in MDCK2-MDR1 cells at 10 uM after 2 hrs by transwell membrane based assay. The note with it: dog, MDCK-MDR1. It counts as ADME, cell-based, Canis lupus familiaris. Put shortly:
(§3)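 Compound at 10 µM in HBSS added to apical or basolateral side of MDCKII-MDR1 monolayer, 2 h at 37 °C. Both sides quantified by LC-MS/MS; Papp A–B or B–A from receiver concentration and volume, time, membrane area and initial donor concentration.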

Series [10] in a line: Apparent permeability across basolateral to apical side in MDCK2-MDR1 cells at 10 uM after 2 hrs by transwell membrane based assay. Format: ADME, cell-based, Canis lupus familiaris. The note with it: dog, MDCK-MDR1. Put shortly: as §3
Series [11] is described as follows: Permeability of the compound assessed as drug flux at 500 uM after 16 hrs by PAMPA. It counts as ADME. Put shortly: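 10 mM DMSO stock diluted to 500 µM final in 50 mM Hepes pH 7.4 on membrane coated with 10% dioleoylphosphatidylcholine, 0.5% cholesterol in dodecane; 16 h room temperature, wet chamber.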
The nature of series [12]: Apparent permeability across apical to basolateral side in human Caco2 cells at 5 uM after 2 hrs by transwell membrane based assay. It counts as ADME, cell-based. The conditions noted are these: Caco-2. Put shortly: as §2
Series [13] is described as follows: Kinetic solubility of the compound in Hepes buffer at pH 7.4 after 90 mins. Format: physicochemical. The conditions noted are these: read-out: Kinetic_solubility. Put shortly: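 Compound diluted from 10 mM DMSO stock to 500 µM final in 50 mM Hepes, pH 7.4, shaken 90 min at room temperature. Filtered through 0.2 µm PVDF, then OD scanned 250–500 nm in 10 nm steps. Solubility taken from AUC, normalized to a dilution in acetonitrile.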

Series [14] has as its target T2, Dual specificity mitogen-activated protein kinase kinase 7 (Mus musculus) (UniProt Q8CE90).
T2 sequence (whole entry): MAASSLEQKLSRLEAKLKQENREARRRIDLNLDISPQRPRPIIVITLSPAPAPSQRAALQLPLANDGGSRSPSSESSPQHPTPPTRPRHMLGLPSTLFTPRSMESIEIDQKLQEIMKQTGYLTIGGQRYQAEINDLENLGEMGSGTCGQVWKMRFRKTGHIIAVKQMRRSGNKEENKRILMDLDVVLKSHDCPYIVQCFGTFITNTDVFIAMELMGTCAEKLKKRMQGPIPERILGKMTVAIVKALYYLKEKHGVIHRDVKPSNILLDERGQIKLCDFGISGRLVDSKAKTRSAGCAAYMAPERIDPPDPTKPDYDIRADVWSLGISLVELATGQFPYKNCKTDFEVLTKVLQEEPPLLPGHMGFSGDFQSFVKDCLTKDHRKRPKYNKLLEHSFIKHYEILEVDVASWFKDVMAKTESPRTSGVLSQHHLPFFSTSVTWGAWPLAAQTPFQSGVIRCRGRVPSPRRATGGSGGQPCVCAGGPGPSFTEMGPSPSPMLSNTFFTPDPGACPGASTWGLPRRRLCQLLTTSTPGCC
Briefly: Inhibition of MKK7 in mouse DRG cells assessed as reduction in cJUN phosphorylation at 1 uM after 2 hrs by Western blot analysis. Format: cell-based. Put shortly:
(§4)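 Dissociated DRG neurons plated on laminin for 3 h, medium replaced, compound added for a further 2 h. Neurons lysed in RIPA buffer with phosphatase inhibitors. Western blots probed for phospho-cJun, cJun, phospho-JNK and JNK.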

Series [15] has as its target T2, Dual specificity mitogen-activated protein kinase kinase 7 (Mus musculus). The series can be described thus: Inhibition of MKK7 in mouse DRG cells assessed as reduction in JNK phosphorylation at 1 uM after 2 hrs by Western blot analysis. Format: cell-based. Put shortly:
as §4

Regarding `C=CC(=O)N1CCC[C@@H](n2nc(-c3cn(Cc4nc5ccc(Cl)cn5c4Br)nn3)c3c(N)ncnc32)C1`, the IC50 in series [1] came to 0.085 µM; in [2], 0.669 µM; in series [3], 0.104 µM.

The compound `C=CC(=O)N1CCC[C@@H](n2nc(-c3cn(C)c4ccccc34)c3c(N)ncnc32)C1` came in with a 50% inhibitory concentration (IC50) in series [2] of 0.302 µM.

`C=CC(=O)N1CCC[C@@H](n2nc(-c3ccc(Oc4ccccc4)cc3)c3c(N)ncnc32)C1` [IBRUTINIB]: the fraction unbound at 6 h, 5 µM in series [4] is 0.011; in series [6], 0.024. Further, the Papp in series [5] came to 9 nm/s. Besides, in series [7], the remaining at 1 h, 5 µM was determined as 79.7%. For the same compound, the IC50 in series [2] came to 0.078 µM. In series [8], the outcome was Active. In addition, the Papp A→B at 2 h, 10 µM in [9] stood at 220 nm/s. Also, the Papp B→A at 2 h, 10 µM in series [10] came out at 30 nm/s. In series [11], the permeability is 38%. Further, in [12], the Papp A→B at 2 h, 5 µM came out at 400 nm/s. For the same compound, the solubility kinetic at 1.5 h in series [13] is 36 µM (≈ 15.9 µg/mL).

For the compound `CCC(=O)N1CCC[C@@H](n2nc(-c3cn(-c4ccc(C(C)=O)cc4)nn3)c3c(N)ncnc32)C1`, the IC50 in series [1] is 0.649 µM; in [2], more than 10 µM; in series [3], 0.677 µM. Further, the inhibition entry in series [14] and in [15] was “inactive” in each case.

In the case of `C=CC(=O)N1CCC[C@@H](n2nc(-c3cn(-c4cc(C(F)(F)F)cnc4C#N)nn3)c3c(N)ncnc32)C1`, the IC50 in series [1] worked out at 0.006 µM; in [2], 0.788 µM; in series [3], 0.028 µM.

`C#Cc1nn([C@@H]2CCCN(C(=O)C=C)C2)c2ncnc(N)c12` returned an IC50 in [2] of 0.04 µM. Moreover, in series [8], the result was Active.
